Measured values: the EternaBench riboswitch data

Test system: MS2 coat protein
Assay: apparent Kd, MS2 coat protein; higher = weaker binding; RNA-MaP array; FMN 200 µM where present
Outline: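 In 100 mM Tris-HCl pH 7.5, 80 mM KCl, 4 mM MgCl2, BSA, DTT, yeast tRNA and Tween-20, SNAP-549-labelled MS2 coat protein was titrated from 0.7 or 1.5 nM, doubling to 3 µM, over designs transcribed by stalled E. coli RNA polymerase on Illumina sequencing-chip clusters. This was done first without ligand, then with ligand held constant. After green signal was normalised to red-channel RNA signal and control-cluster median Fmax, the apparent Kd was taken as the median of filtered per-cluster binding-curve fits.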

[1] = designed as: ON switch for flavin mononucleotide, no ligand
[2] = ligand present: flavin mononucleotide, designed as: ON switch for flavin mononucleotide
[3] = designed as: OFF switch for flavin mononucleotide, no ligand
[4] = ligand present: flavin mononucleotide, designed as: OFF switch for flavin mononucleotide

| Sequence | apparent Kd [1] | apparent Kd [2] | apparent Kd [3] | apparent Kd [4] |
| --- | --- | --- | --- | --- |
| GGUGGAAGCACAGGAUAUGUUGAUUUUAUGGUGUUACAUGAGGAUCACCCAUGUCCGCGAUUCUAACAGAAGGGUGCAUGGAUG | 543 nM | 59.9 nM | – | – |
| GGAUGUCAAAGACAUCCUAAACGAACAUGAGGAUCACCCAUGUAGGAUAUGCUACUCAAAGAGUAGCAGAAGGACAUGUGCCUU | – | – | 35 nM | 238 nM |
| CGAUAUGAUGCAGGAUAUCUAUCUUGAAUGAGGAGAGAAGGGCAAACCGAGACAUAAGCCUUAUUACAUGAGGAUCACCCAUGU | – | – | 10.4 nM | 9.38 nM |
| UAGGUCAUCUGAGGAUAUCGAACUCAAAGGCUACGAGAAGGCAGACUGACAUGAGGAUCACCCAUGUACCGGGAAGAUGCCUCC | – | – | 14.6 nM | 130 nM |
| AAAAAGACAGGAUAUACAUGAAAAAAAAAAAAAAAAAAAAAACAUGAGGAUCACCCAUGUAGAAGGGUCAAAAA | – | – | 111 nM | 106 nM |
| UGAUAGGACAGAGGAUAUGCCGAUAGGAUCUACUAUCGAAGAAUCCUCACAUGAGGAUCACCCAUGUAGAAGGCUGUCCUAUCC | – | – | 8.68 nM | 39.5 nM |
| AUCCGGGCCCAGAAGGUGCCAGCGAGAGCUGCACAUGAGGAUCACCCAUGUUGUCGGUGACGACGCAAGGAUAUGGGCCCGGAU | 24.4 nM | 6.89 nM | – | – |
| AUUAUUUAUAGUUAUUGGUAUUUUACAGAAGGUGAAAGUGUCACAUGAGGAUCACCCAUGUUCUUCAAGGAUAUGUUGUUAUAC | 64.2 nM | 11.6 nM | – | – |
| CGAUUGGGAGGAUAUGCGUGGAUAGUUUUAUAUAGUAUGUUACAUGAGGAUCACCCAUGUAGAAGGUUCGGUUG | – | – | 56.9 nM | 58.3 nM |
| AUUUGACACGUAGGAUAUCGCUCUAAUUUAACACGAGAAGGACGUACAUGAGGAUCACCCAUGUUAAAUGGUGUAGUUUAUUUG | – | – | 82.1 nM | 164 nM |
| UACAUCAAUGAAGGAUAUCUAUAUCCAACAUGAGGAUCACCCAUGUUGAGGAUCACCCAUGUAAAGGAGAAGGUUAAUAUAACU | 37.7 nM | 29.7 nM | – | – |
| AUGCUUCACACAGGAUAUACAUGAGGAUCACCCAUGUGUCCUCCGUAAUUGACACCAAUUACGCUGUAGAAGGGUGUGAAGCAU | – | – | 258 nM | 188 nM |
| UUUAAUAAGUAGAAGGACGGAGAGUAUGAAGUCGUAGGAUAUACAUAAGACAUGAGGAUCACCCAUGUGUGUAUUUUGGGUAUG | – | – | 12.8 nM | 13.4 nM |
| CGACACAUGAGGGUCUCCCAUGACAUGAGGAUCACCCAUGUGCAGGAUAUACGUGUGAUGGUAUAGUAGAAGGGCACUCUAUGU | – | – | 41.6 nM | 58 nM |
| AAAAGGGCAGGAUAUACAUGAGGAUCACCCAUGUGAAAAAAAAAAAAAAAAAAAAAGUGUAGAAGGGUCAAAAA | – | – | 74 nM | 76 nM |
| GAAUAGAAAGAUUAAUAUGAUUACAUGAGGAUCACCCAUGUAUAGGAUAUCGACGUCAAUGACGUCGAGAAGGAUACAUAAUAA | – | – | 14.5 nM | 26.1 nM |
| GAUUGACAUGAGGAUCACCCAUGUGAGGAUAUCGGCCGGACCUUGUUAGCUUCCACCGCGAGAAGGCACAUAGG | – | – | 30.9 nM | 41.6 nM |
| GUAGCUAUCGGAGGAUAUUCAUGAUACAUGAGGAUCACCCAUGUUAAAAUGGGAGAAGGCCGAUAGCUACAAGAGCGAAAGCUC | 41.1 nM | 8.01 nM | – | – |
| UGCAGGUGAGGAUAUGCGGGCGAGCUAACAUAAGCAUCGAAGCAGAAGGCACAUGAGGAUCACCCAUGUAGUCC | – | – | 18.9 nM | 28 nM |
| CCAGCGUAUGUGAGGAUAUGCUGGUCCUUGGAUCAGCAGAAGGCACAUGAGGAUCACCCAUGUGGAAACGUUGG | – | – | 18.7 nM | 63.5 nM |
| GAGUGACAUGAGGAUCACCCAUGUGAGGAUAUCGGACGGACCAAAUUAACAUCCGCCGCGAGAAGGCACAUCGG | – | – | 78.7 nM | 24.5 nM |
| CUGUAGUCAGGAUAUACAUGAGGAUCACCCAUGUAAAAUUUUAAUUUAAUUUGAAGGUGUAGAAGGGACCAGUU | – | – | 34.3 nM | 32.9 nM |
| AAAAAAAAAAGACAGGAUAUCCAAAAAAAAACAUGAGGAUCACCCAUGUAAAAAAAAAAAAAGUGGGAGAAGGGUCAAAAAAAAAA | 57.7 nM | 23.2 nM | – | – |
| AGUGCUAUGUAGAAGGCAGAUCUGAUUCAGAUCUGAGGAUAUACAUGAGGAUCACCCAUGUUAUGCACCAGCACGAGAGUGCAA | – | – | 8.2 nM | 17.5 nM |
| AAAACUGAAGGAUAUGCCAGGGUGAGAGCUGGUGACGUUUAACAUGAGGAUCACCCAUGUAGAAGGUCAAAACA | – | – | 15.3 nM | 17 nM |
| AAUUGAAACGUAGGAUAUCGCUAUUAAUUAAUUCGAGAAGGACGUACAUGAGGAUCACCCAUGUUUAAUGGUGUAGUUUAGUUG | – | – | 179 nM | 252 nM |
| UUUCCGCGAGGAUAUGCGGGUUGUGCUUUUCAUUUCUUAUAACAUGAGGAUCACCCAUGUAGAAGGUGCUUCUU | – | – | 151 nM | 144 nM |
| GAGCGAAAGCUCAAUGUCGAUAGCAGAAGGACAUGAAAACGUGAAAACACAUGAGGAUCACCCAUGUAGGAUAUGCUAUCGACU | – | – | 57.1 nM | 745 nM |

| Sequence | apparent Kd [1] | apparent Kd [2] | apparent Kd [3] | apparent Kd [4] |
| --- | --- | --- | --- | --- |
| GGGUUUGGAGGAUAUACAAUCCCGGGCCGAAAGGUUUGGGUACAUGAGGAUCACCCAUGUAGAAGGCCGGGCCC | – | – | 19.2 nM | 27.3 nM |
| GGGCCCGGUGUGAGGAUAUGCCCGGGUAAAUUUGGGCAGAAGGCACAUGAGGAUCACCCAUGUAAGCCGGGCCC | – | – | 13.9 nM | 13.8 nM |
| ACUAGUUGGUAAGGAUAUCCUACACUGUUCUGACCCGUGCAAGCUACAUGAGGAUCACCCAUGUGGGAGAAGGUGCGUCAACGC | – | – | 15.3 nM | 15.9 nM |
| UGGUACUAGGGAGGAUAUAGGAAGAUACAUGAGGAUCACCCAUGUUUAAGAAUGCCGAGAGGCAACUAGAAGGCCCUAGUACCU | 5 nM | 4.74 nM | – | – |
| UGCUACGGAGGAUAUACAUGAGGAUCACCCAUGUGAGAGAUUUGGCCGAGAGGCCAGUGUAGAAGGCCGUAGCU | – | – | 68.9 nM | 416 nM |
| AAAUAACCUAGCAAAAUUUCCUCACAUGAGGAUCACCCAUGUAGAAGGCUGUCCUAAAAUAGGACAGAGGAUAUACAUGCUAGG | – | – | 10.6 nM | 171 nM |
| GCUUGUGUUGAGGAUAUGCGCCGGCUCGCUGGCGCAGAAGGCGGCACAUGAGGAUCACCCAUGUCAGUUCGCGC | – | – | 19 nM | 157 nM |
| ACAUGAGGAUCACCCAUGUUGAUAGUAGAAGGGACAGAGAAGUAGUAACAUGAGGAUCACCCAUGUCAGGAUAUGCGAAUUGGA | 35.2 nM | 30.1 nM | – | – |
| CGGGAUUCCUGAGGAUAUGGAGCUGUCUACCUGGGCGACAUGAGGAUCACCCAUGUAGAACGCCUCCAGAAGGCAGCGAGAUUG | – | – | 27.3 nM | 23.8 nM |
| CCGGAAACGGGUAGCUGUACAUGAGGAUCACCCAUGUGAUCAUAGGAUAUGGAUGGUAAUUCCAUCCAGAAGGAUGUCAGCUAC | 216 nM | 715 nM | – | – |
| UGGUACUAGGGAGGAUAUGGGAAGAUACAUGAGGAUCACCCAUGUUUAAGAAUGCCGAGAGGCAACUAGAAGGCCCUAUUACCU | 365 nM | 20.1 nM | – | – |
| GUCUUAUUACAGAAGGUGUUUUACAUGAGGAUCACCCAUGUUUUAUUGUUUAAAUUUGAUAUUUACAAGGAUAUGUACUAAUCU | 25.1 nM | 21 nM | – | – |
| GUUACAUGAGGAUCACCCAUGUAUGUGUGGGAGUAAGUGUCUUAGGAUAUCUAUUAUUUAAUGUAAGAGAAGGAAGAUUGUUGU | 113 nM | 124 nM | – | – |
| AUGCUUUAUGUAGGAUAUGCAUACUGUUAGUAUGCAGAAGGACAUGAGGAUCACCCAUGUAUAUUAUUAUUACAUAUCAUACAU | – | – | 26 nM | 311 nM |
| CGUAUGUGAGGAUAUGACAAUGGUAUCUUCGGAUACCAUUGUCAGAAGGAACAUGAGGAUCACCCAUGUAGAUC | – | – | 53.2 nM | 110 nM |
| AUGUUACAUGAGGAUCACCCAUGUGAGGAUAUGUGUAUCCCUAAAAAAGUGUGGGACCACAGAAGGUACUUGGA | – | – | 51.5 nM | 50.4 nM |
| ACAUGAGGAUCACCCAUGUUCACAUAGGAUAUUGAUUUUAUUGGUUUUAGAAUAGUAAUUAACCUCAAGAAGGAUGCCAGUUGU | 11.1 nM | 9.31 nM | – | – |
| CGCUACGUUUCGUAGCAGUGUCAUCGAGAAGGCCCUGACAUGAGGAUCACCCAUGUUCCUGAAAAGGAGGAUAUCGAUGAUACA | 8.86 nM | 7.04 nM | – | – |
| GCCUUAUUGGUCAGGAUAUACAUUUGUUACUCUUUGUAGAAGGGACAUGAGGAUCACCCAUGUACAUUACAUUC | – | – | 20.8 nM | 33.5 nM |
| AUUAAGCAGCAGGAUAUAAGUAUCUAAAGGUGGUUAGAAGGGCUGACAUGAGGAUCACCCAUGUGCUCUUCGUG | – | – | 15.7 nM | 21.1 nM |
| GUCAGCUCGUCAGGAUAUACAUGAUAGAUCGAUUAAUUAAUUAAUUUAACAUGAGGAUCACCCAUGUAGAAGGGACGAGCUGAU | – | – | 109 nM | 84.2 nM |
| GGUUGGCGAGGAUAUACAUGAGGAUCACCCAUGUGGUCCUAAAAUAAAAUAAACCUUUGUAGAAGGCGCGGGUC | – | – | 268 nM | 428 nM |
| AAGAAACAUGAGGAUCACCCAUGUCGAGAGAGACGAGGAUAUCUGAAUCGAUUAGAUUACGGAGAAGGCGUGAAAA | 29.4 nM | 23.4 nM | – | – |
| CCGCAAAUGCAGGAUAUCGUAUCGGAUACGAUACGAGAAGGGCAAACAUGAGGAUCACCCAUGUGUCCUAGCGG | – | – | 15 nM | 26.6 nM |
| GACAAACAUGAGGAUCACCCAUGUUCAAACGAACAAGGAUAUGUGUGGAAACCGUACUAUACAGAAGGUGUCUGUC | 36.5 nM | 37.7 nM | – | – |
| UUUGCAUUCCGAGGAUAUUCAUUUAUUGUCUUCACAUGAGGAUCACCCAUGUGGCGCUUGCGCCGGGAGAAGGCGGUUUGCUUU | 21.7 nM | 24.9 nM | – | – |
| GUUUUUUUUCAUGUACAUGAGGAACAUGAGGAUCACCCAUGUAGAAGGAAUUUUUUUAAGUUUAGUUAGGAUAUACAUAUAUUG | – | – | 54.2 nM | 33.9 nM |
